# Laboratory results as given in PubChem BioAssay.
# The source made the active and inactive calls.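 Rule for the calls, unless noted: active = GFP response above 150% of the DMSO level; inconclusive = fewer than 70 events counted for a yeast strain; inactive = the rest.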
# Tests used:
# [1] = RPL19A-GFP modulators, yeast TOR pathway, confirmation, cell-based, S. cerevisiae, flow cytometry, cherry picks, mother/daughter gates (AID 2270;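 active = GFP response below 50% of the DMSO control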); details: S. cerevisiae RPL19A-GFP strain, 3 h, at 10 µM, stronger effect = lower value, 100 = same GFP as DMSO wells
# [2] = LAP4-GFP expression modulators in yeast, confirmation, cell-based, cherry picks, flow cytometry, mother/daughter gates (AID 2271;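 active = GFP response above 150% of the DMSO control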;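 note: ratio of sample to DMSO plate mean so 100% equals DMSO level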); details: S. cerevisiae LAP4-GFP strain, 3 h, at 10 µM, stronger effect = higher value, 100 means same as DMSO control
# Method in brief: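 Test system: GFP-fusion yeast strain / Amount: 0.2 OD600 cells / Buffer or medium: SC medium / Dosing: 10 µM single dose / Incubation: compound exposure 3 h at 30 °C, end-over-end rotation / Detection: HT flow cytometry, GFP fluorescence channel / Evaluation: median GFP fluorescence as percent of plate-mean DMSO wells / Control set: DMSO-only negative wells, rapamycin 400 ng/mL positive wells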
# [3] = modulators of MEP2-GFP levels in yeast, confirmation, S. cerevisiae, flow cytometry GFP, cherry picks (AID 2272;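 active = GFP response above 150% of the DMSO control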;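 note: ratio of well signal to plate DMSO mean so 100% equals DMSO level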); details: S. cerevisiae MEP2-GFP strain, 3 h, at 10 µM, stronger effect = higher value
# [4] = AGP1-GFP expression modulators, hit retest, confirmation, cell-based, flow cytometry, S. cerevisiae, cherry picks (AID 2273);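 note: median GFP channel fluorescence over the whole cell population gate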; details: S. cerevisiae AGP1-GFP strain, 3 h, at 10 µM
# [5] = modulators of CIT2-GFP expression in yeast, confirmation, S. cerevisiae, GFP fusion, cherry picks, mother/daughter gates (AID 2274); details: S. cerevisiae CIT2-GFP strain, flow cytometry, 3 h, at 10 µM, stronger effect = higher value
# [6] = measured here: daughter cell gate
# [7] = measured here: mother cell gate
# [8] = measured here: daughter cell gate response
# [9] = measured here: mother cell gate response
Structure (SMILES),GFP response vs DMSO [1],"GFP response vs DMSO [1, 6] [%]","GFP response vs DMSO [1, 7] [%]",GFP response relative to DMSO [2],"GFP response relative to DMSO [2, 8] [%]","GFP response relative to DMSO [2, 9] [%]",GFP response vs DMSO [3],"GFP response, % of DMSO [4]","GFP response, % of DMSO [5]","GFP response, % of DMSO [5, 6] [%]","GFP response, % of DMSO [5, 7] [%]"
NC(=O)c1ccccc1OCC(=O)c1ccc(Cl)cc1,100% (inactive),101,99,96.5% (inactive),96,97.4,99.3% (inactive),102% (inactive),100% (inactive),97.6,100
O=C1c2cccc3c(N4CCCCC4)ccc(c23)C(=O)N1CCO,100% (inactive),94.9,94.9,99.5% (inactive),99.1,98.4,105% (inactive),103% (inactive),103% (inactive),101,96.8
Cc1ccc(C(=O)c2c3ccccc3[n+]([O-])n2CCC(=O)O)cc1,66.2% (inactive),70.6,63.3,102% (inactive),101,105,104% (inactive),105% (inactive),99.3% (inactive),96.4,99.1
CN(O)/C=c1/ccc2c(n1)C(=O)C=CC=2,105% (inactive),108,100,192% (active),170,188,115% (inactive),93.2% (inactive),167% (active),150,161
O=C(OCC(=O)N1CCN(C(=O)c2ccco2)CC1)c1cc(-c2ccc(F)cc2)nc2ccccc12,78.9% (inactive),74.3,74.5,133% (inactive),107,138,125% (inactive),138% (inactive),135% (inactive),114,136
CCOc1ccccc1C1N=C(c2ccc(OC)cc2)CC(c2ccccc2O)N1 (stereo not drawn),102% (inactive),103,100,106% (inactive),99.7,109,105% (inactive),102% (inactive),110% (inactive),108,109
CCN(CC(=O)NC(C)(C)C)C(=O)COc1c(Cl)cc(Cl)c2ccc(C)nc12,100% (inactive),101,99.7,127% (inactive),121,125,126% (inactive),102% (inactive),108% (inactive),111,100
Nc1cccc(C(=O)Nc2ccccc2Cl)c1,99.8% (inactive),99.1,98.9,97.9% (inactive),97.6,98.3,100% (inactive),93.5% (inactive),103% (inactive),103,101
COc1ccc(S(=O)(=O)N2CCC(O)(c3ccc(Cl)cc3)CC2)cc1,101% (inactive),99.6,101,97.9% (inactive),97.6,97.2,105% (inactive),91.9% (inactive),107% (inactive),106,104
COC(=O)c1ccc(C(=O)NC(=S)Nc2ccc3nc(SC)sc3c2)cc1,97.8% (inactive),97.6,98.3,90% (inactive),90.4,91,101% (inactive),102% (inactive),103% (inactive),93.7,105
CN(CCCS(=O)(=O)[O-])c1ccc(/C=C/c2ccc3ccccc3[n+]2C)cc1,101% (inactive),100,101,102% (inactive),102,104,111% (inactive),99.6% (inactive),106% (inactive),106,106
CC(=O)Nc1cccc(C(=O)/C=C/c2ccc(C)cc2)c1,95.8% (inactive),96.8,95.1,117% (inactive),115,120,110% (inactive),102% (inactive),103% (inactive),103,102
Cc1ccc(CC2CC(=O)N(Cc3ccco3)C2=O)cc1 (stereo not drawn),102% (inactive),101,101,93.8% (inactive),97.2,94.2,95.7% (inactive),99.2% (inactive),107% (inactive),105,109
COc1ccc2c(c1)c(C(C)=O)c(C)n2-c1ccccc1OC,96.5% (inactive),97.8,95.4,101% (inactive),99,101,101% (inactive),107% (inactive),103% (inactive),101,103
O=C1CC(SCc2nc3ccccc3[nH]2)C(=O)N1c1cccc(F)c1 (stereo not drawn),98.7% (inactive),99.3,97.5,104% (inactive),105,105,99.3% (inactive),102% (inactive),103% (inactive),103,103
Cc1cc(N2CCC(C)CC2)n2ncc(-c3ccccc3)c2n1,99.9% (inactive),98.7,100,96.2% (inactive),94.1,98.3,97.8% (inactive),101% (inactive),102% (inactive),99.7,101
CS(=O)(=O)N1N=C(c2ccc(Br)cc2)CC1c1ccc2c(c1)OCO2 (stereo not drawn),102% (inactive),101,102,105% (inactive),104,104,114% (inactive),99.3% (inactive),109% (inactive),111,107

Structure (SMILES),GFP response vs DMSO [1],"GFP response vs DMSO [1, 6] [%]","GFP response vs DMSO [1, 7] [%]",GFP response relative to DMSO [2],"GFP response relative to DMSO [2, 8] [%]","GFP response relative to DMSO [2, 9] [%]",GFP response vs DMSO [3],"GFP response, % of DMSO [4]","GFP response, % of DMSO [5]","GFP response, % of DMSO [5, 6] [%]","GFP response, % of DMSO [5, 7] [%]"
O=C(Nc1ccccc1O)c1ccc(Cl)cc1,96.8% (inactive),95.6,96.6,98.7% (inactive),100,100,102% (inactive),97.8% (inactive),100% (inactive),99.7,98.7
COc1ccccc1OC(C)C(=O)Nc1ccccc1C(=O)NCC1CCCO1 (stereo not drawn),97% (inactive),95.2,97.2,97.7% (inactive),97.9,97.5,99.5% (inactive),103% (inactive),97.8% (inactive),98.3,96.8
COc1ccc(N2C(=O)C(Cl)=C(Oc3cccc(OC)c3)C2=O)cc1,90.9% (inactive),76.4,79.9,218% (active),203,227,105% (inactive),110% (inactive),98.4% (inactive),93.7,80.8
CCN(Cc1ccccc1)S(=O)(=O)c1ccc(C(=O)Nc2nnc(C)o2)cc1,97.2% (inactive),98.5,98.6,102% (inactive),102,107,102% (inactive),100% (inactive),101% (inactive),102,101
O=C(/C=C/c1ccccn1)c1cc(Br)ccc1O,81.7% (inactive),93.3,72.8,218% (active),177,210,109% (inactive),102% (inactive),86.1% (inactive),94.8,77.3
CC(C)(C)C1=CC=C(C(C)(C)C)C(=O)C1=O,102% (inactive),102,99.7,136% (inactive),131,136,104% (inactive),98.7% (inactive),104% (inactive),104,96.8
c1ccc(CSc2ccc(-c3ccccn3)nn2)cc1,101% (inactive),97.1,91.9,108% (inactive),104,106,114% (inactive),96.7% (inactive),97.3% (inactive),97.4,93.2
CCOc1ccccc1N1C(=O)CC(Sc2ncccc2C(=O)O)C1=O (stereo not drawn),101% (inactive),99,102,106% (inactive),106,107,120% (inactive),98.5% (inactive),103% (inactive),105,102
O=C1CC(Sc2ncccn2)C(=O)N1c1ccccc1C(F)(F)F (stereo not drawn),100% (inactive),100,100,98.7% (inactive),102,99.3,100% (inactive),98.9% (inactive),96.5% (inactive),96.5,97.7
O=C(COC(=O)c1n[nH]c2ccccc12)c1cccc(Br)c1,96.5% (inactive),95.6,94.8,101% (inactive),101,99.5,101% (inactive),102% (inactive),100% (inactive),95.8,100
Oc1c(C(Nc2nc3ccccc3s2)c2ccco2)ccc2cccnc12 (stereo not drawn),98.9% (inactive),98.7,95.9,149% (inactive),132,145,112% (inactive),97.7% (inactive),100% (inactive),103,94.9
COc1ccc(-c2noc(CCC(=O)Nc3cccc(C)c3)n2)cc1,96.6% (inactive),96.7,96.2,109% (inactive),105,108,102% (inactive),96.9% (inactive),97.8% (inactive),98.3,94.5
Cc1cc(Cl)ccc1N1C(=O)CC(SCCC(=O)O)C1=O (stereo not drawn),96.4% (inactive),97.6,95.3,103% (inactive),102,105,102% (inactive),97.8% (inactive),103% (inactive),103,101
CN1/C(=C\C(=O)c2cccc(S(=O)(=O)N3CCCCC3)c2)C(C)(C)c2ccccc21,96.8% (inactive),97.6,97.2,95.4% (inactive),97.6,94,100% (inactive),97.2% (inactive),98.3% (inactive),99.1,98.5
O=c1[nH]c2c(=O)[nH]cnc2nc1-c1ccccc1,103% (inactive),94.9,96.3,97% (inactive),95.9,88.8,101% (inactive),98.2% (inactive),97.3% (inactive),86.6,89.5
COc1ccc(NC(=O)C2CCN(S(=O)(=O)c3ccc(OC)c(OC)c3)CC2)c(OC)c1,90.6% (inactive),92,89,99.5% (inactive),99.1,102,107% (inactive),100% (inactive),103% (inactive),97.4,105
